In ChEMBL document CHEMBL1145440, “SAR and QSAR studies on the N-terminally acylated pentapeptide agonists for GPR54” (J Med Chem, 2007):
Square brackets hold non-standard residues; d marks the D form. Peptide text beside a SMILES is read from it. Trx = NC[C@H]1CC[C@H](C(=O)O)CC1; 4Amb = NCc1ccc(C(=O)O)cc1; 3Abz = Nc1cccc(C(=O)O)c1; 4Abz = Nc1ccc(C(=O)O)cc1; 2Abz = Nc1ccccc1C(=O)O; Ahx = NCCCCCC(=O)O

Experiments:
KiSS-1 receptor [1] = target: T1, KiSS-1 receptor (Homo sapiens, UniProt Q969F8); assay: Agonist activity at GPR54 expressed in CHO cells assessed as intracellular calcium mobilization; type: functional, cell-based
KiSS-1 receptor [2] = target: T1, KiSS-1 receptor; assay: Agonist activity at GPR54 expressed in CHO cells assessed as intracellular calcium mobilization at 10 nM relative to KP-10; type: functional, cell-based
Procedure, shortened: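 FLIPR Fluo3 Ca2+ mobilization in CHO/dhfr cells stably expressing GPR54, read over 40 s. Peptide tested at 10 nM (n = 3). Maximum signal expressed as a percentage of the maximum induced by 1 µM KP-10 (n = 3).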

KiSS-1 receptor [3] = target: T1, KiSS-1 receptor; assay: Ratio of EC50 of drug for GPR54 to EC50 of KP-10 for GPR54; type: functional
Procedure, shortened: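 Q calculated as EC50(compound)/EC50(KP-10), with KP-10 run as control on each FLIPR Ca2+ plate (GPR54/CHO cells) to correct for plate-to-plate variation.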

T1 sequence (Q969F8 whole entry): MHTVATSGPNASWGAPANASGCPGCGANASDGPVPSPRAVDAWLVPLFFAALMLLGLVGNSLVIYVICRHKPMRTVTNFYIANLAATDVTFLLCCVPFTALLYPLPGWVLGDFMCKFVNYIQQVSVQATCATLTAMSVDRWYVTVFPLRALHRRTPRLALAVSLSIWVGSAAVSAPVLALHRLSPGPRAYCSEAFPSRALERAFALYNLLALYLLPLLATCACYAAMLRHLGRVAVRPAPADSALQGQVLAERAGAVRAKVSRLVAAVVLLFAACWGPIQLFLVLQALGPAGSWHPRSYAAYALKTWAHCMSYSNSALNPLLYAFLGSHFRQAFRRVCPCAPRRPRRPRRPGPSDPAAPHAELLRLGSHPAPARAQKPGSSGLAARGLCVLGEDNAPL

| SMILES | EC50 (KiSS-1 receptor [1]) [nM] | Activity (KiSS-1 receptor [2]) [%] | Ratio EC50 (KiSS-1 receptor [3]) |
| --- | --- | --- | --- |
| CC(C)C[C@H](NC(=O)CNC(=O)[C@H](Cc1ccccc1)NC(=O)c1ccc(CO)cc1)C(=O)N[C@@H](CCCN=C(N)N)C(=O)N[C@@H](Cc1c[nH]c2ccccc12)C(N)=O | 3 | – | – |
| CC(C)C[C@H](NC(=O)CNC(=O)[C@H](Cc1ccccc1)NC(=O)c1ccc(CN(Cc2ccccc2)Cc2ccccc2)cc1)C(=O)N[C@@H](CCCNC(=N)N)C(=O)N[C@@H](Cc1c[nH]c2ccccc12)C(N)=O | – | 9.3 | – |
| CC(C)C[C@H](NC(=O)CNC(=O)[C@H](Cc1ccccc1)NC(=O)c1ccc(CN)cc1)C(=O)N[C@@H](CCCNC(=N)N)C(=O)N[C@@H](Cc1c[nH]c2ccccc12)C(N)=O (H-[4Amb]FGLRW-NH2) | 3.1 | 96.5 | 3.4 |
| CC(C)C[C@H](NC(=O)CNC(=O)[C@H](Cc1ccccc1)NC(=O)c1cc(O)c(O)c(O)c1)C(=O)N[C@@H](CCCN=C(N)N)C(=O)N[C@@H](Cc1c[nH]c2ccccc12)C(N)=O | > 100 | – | – |
| CC(C)C[C@H](NC(=O)CNC(=O)[C@H](Cc1ccccc1)NC(=O)[C@H]1CC[C@H](CN)CC1)C(=O)N[C@@H](CCCNC(=N)N)C(=O)N[C@@H](Cc1c[nH]c2ccccc12)C(N)=O (H-[Trx]FGLRW-NH2) | – | 9.9 | – |
| CC(C)C[C@H](NC(=O)CNC(=O)[C@H](Cc1ccccc1)NC(=O)c1ccccc1N)C(=O)N[C@@H](CCCNC(=N)N)C(=O)N[C@@H](Cc1c[nH]c2ccccc12)C(N)=O (H-[2Abz]FGLRW-NH2) | 3.1 | 94 | 2.8 |
| CC(C)C[C@H](NC(=O)CNC(=O)[C@H](Cc1ccccc1)NC(=O)c1ccc(F)cc1)C(=O)N[C@@H](CCCNC(=N)N)C(=O)N[C@@H](Cc1c[nH]c2ccccc12)C(N)=O | – | 95.6 | – |
| CC(C)C[C@H](NC(=O)CNC(=O)[C@H](Cc1ccccc1)NC(=O)c1ccc(CO)cc1)C(=O)N[C@@H](CCCNC(=N)N)C(=O)N[C@@H](Cc1c[nH]c2ccccc12)C(N)=O | – | 95.4 | 4.7 |
| CC(C)C[C@H](NC(=O)CNC(=O)[C@H](Cc1ccccc1)NC(=O)c1ccc(CN(Cc2ccccn2)Cc2ccccn2)cc1)C(=O)N[C@@H](CCCNC(=N)N)C(=O)N[C@@H](Cc1c[nH]c2ccccc12)C(N)=O | – | 88.9 | – |
| CC(C)C[C@H](NC(=O)CNC(=O)[C@H](Cc1ccccc1)NC(=O)c1c(F)c(F)c(F)c(F)c1F)C(=O)N[C@@H](CCCNC(=N)N)C(=O)N[C@@H](Cc1c[nH]c2ccccc12)C(N)=O | > 100 | 0.6 | – |
| CC(C)C[C@H](NC(=O)CNC(=O)[C@H](Cc1ccccc1)NC(=O)CCCCCN)C(=O)N[C@@H](CCCNC(=N)N)C(=O)N[C@@H](Cc1c[nH]c2ccccc12)C(N)=O (H-[Ahx]FGLRW-NH2) | – | 1.6 | – |
| CC(C)C[C@H](NC(=O)CNC(=O)[C@H](Cc1ccccc1)NC(=O)c1ccc(O)cc1)C(=O)N[C@@H](CCCNC(=N)N)C(=O)N[C@@H](Cc1c[nH]c2ccccc12)C(N)=O | – | 94.6 | – |
| CC(C)C[C@H](NC(=O)CNC(=O)[C@H](Cc1ccccc1)NC(=O)c1cccc(O)c1)C(=O)N[C@@H](CCCNC(=N)N)C(=O)N[C@@H](Cc1c[nH]c2ccccc12)C(N)=O | 1.2 | 99.7 | 1.6 |
| CC(C)C[C@H](NC(=O)CNC(=O)[C@H](Cc1ccccc1)NC(=O)c1ccc[nH]1)C(=O)N[C@@H](CCCNC(=N)N)C(=O)N[C@@H](Cc1c[nH]c2ccccc12)C(N)=O | – | 95.8 | 1.7 |
| CC(C)C[C@H](NC(=O)CNC(=O)[C@H](Cc1ccccc1)NC(=O)c1cc(O)c(O)c(O)c1)C(=O)N[C@@H](CCCNC(=N)N)C(=O)N[C@@H](Cc1c[nH]c2ccccc12)C(N)=O | – | 1 | – |
| CC(C)C[C@H](NC(=O)CNC(=O)[C@H](Cc1ccccc1)NC(=O)c1ccc(Cl)cc1)C(=O)N[C@@H](CCCNC(=N)N)C(=O)N[C@@H](Cc1c[nH]c2ccccc12)C(N)=O | – | 91.8 | – |
| CC(C)C[C@H](NC(=O)CNC(=O)[C@H](Cc1ccccc1)NC(=O)c1ccncc1)C(=O)N[C@@H](CCCNC(=N)N)C(=O)N[C@@H](Cc1c[nH]c2ccccc12)C(N)=O | 1.7 | 102 | 2.4 |

| SMILES | EC50 (KiSS-1 receptor [1]) [nM] | Activity (KiSS-1 receptor [2]) [%] | Ratio EC50 (KiSS-1 receptor [3]) |
| --- | --- | --- | --- |
| CC(C)C[C@H](NC(=O)CNC(=O)[C@H](Cc1ccccc1)NC(=O)c1ccc(CNC(=N)N)cc1)C(=O)N[C@@H](CCCNC(=N)N)C(=O)N[C@@H](Cc1c[nH]c2ccccc12)C(N)=O | – | 93.7 | – |
| CC(C)C[C@H](NC(=O)CNC(=O)[C@H](Cc1ccccc1)NC(=O)c1ccc(N)cc1)C(=O)N[C@@H](CCCNC(=N)N)C(=O)N[C@@H](Cc1c[nH]c2ccccc12)C(N)=O (H-[4Abz]FGLRW-NH2) | – | 90.4 | – |
| CC(C)C[C@H](NC(=O)CNC(=O)[C@H](Cc1ccccc1)NC(=O)c1ccccc1OC(=O)c1ccccc1O)C(=O)N[C@@H](CCCNC(=N)N)C(=O)N[C@@H](Cc1c[nH]c2ccccc12)C(N)=O | 3 | 92.1 | 4 |
| CC(C)C[C@H](NC(=O)CNC(=O)[C@H](Cc1ccccc1)NC(=O)c1c[nH]cn1)C(=O)N[C@@H](CCCNC(=N)N)C(=O)N[C@@H](Cc1c[nH]c2ccccc12)C(N)=O | – | 88.4 | – |
| CC(C)C[C@H](NC(=O)CNC(=O)[C@H](Cc1ccccc1)NC(=O)c1cccc(N)c1)C(=O)N[C@@H](CCCNC(=N)N)C(=O)N[C@@H](Cc1c[nH]c2ccccc12)C(N)=O (H-[3Abz]FGLRW-NH2) | 4.7 | 88.5 | 4.2 |
| CC(C)C[C@H](NC(=O)CNC(=O)[C@H](Cc1ccccc1)NC(=O)c1ccccc1O)C(=O)N[C@@H](CCCNC(=N)N)C(=O)N[C@@H](Cc1c[nH]c2ccccc12)C(N)=O | – | 90.1 | 6.6 |
| CC(C)C[C@H](NC(=O)CNC(=O)[C@H](Cc1ccccc1)NC(=O)c1ccccc1O)C(=O)N[C@@H](CCCN=C(N)N)C(=O)N[C@@H](Cc1c[nH]c2ccccc12)C(N)=O | 5 | – | – |
| COc1ccc(C(=O)N[C@@H](Cc2ccccc2)C(=O)NCC(=O)N[C@@H](CC(C)C)C(=O)N[C@@H](CCCNC(=N)N)C(=O)N[C@@H](Cc2c[nH]c3ccccc23)C(N)=O)cc1 | 1.2 | 104 | 1.6 |
| CC(C)C[C@H](NC(=O)CNC(=O)[C@H](Cc1ccccc1)NC(=O)c1ccc(CNCc2ccccc2)cc1)C(=O)N[C@@H](CCCNC(=N)N)C(=O)N[C@@H](Cc1c[nH]c2ccccc12)C(N)=O | 3.3 | 86.5 | 5.6 |
| CC(C)C[C@H](NC(=O)CNC(=O)[C@H](Cc1ccccc1)NC(=O)c1ccc(NC(=N)N)cc1)C(=O)N[C@@H](CCCNC(=N)N)C(=O)N[C@@H](Cc1c[nH]c2ccccc12)C(N)=O | 1.7 | 91.2 | 2.9 |
| CC(C)C[C@H](NC(=O)CNC(=O)[C@H](Cc1ccccc1)NC(=O)c1ccc[nH]1)C(=O)N[C@@H](CCCN=C(N)N)C(=O)N[C@@H](Cc1c[nH]c2ccccc12)C(N)=O | 2 | – | – |
| CC(C)C[C@H](NC(=O)CNC(=O)[C@H](Cc1ccccc1)NC(=O)c1ccc([N+](=O)[O-])cc1)C(=O)N[C@@H](CCCNC(=N)N)C(=O)N[C@@H](Cc1c[nH]c2ccccc12)C(N)=O | 1 | 94.3 | 1.5 |
| CC(=O)NCc1ccc(C(=O)N[C@@H](Cc2ccccc2)C(=O)NCC(=O)N[C@@H](CC(C)C)C(=O)N[C@@H](CCCNC(=N)N)C(=O)N[C@@H](Cc2c[nH]c3ccccc23)C(N)=O)cc1 (Ac-[4Amb]FGLRW-NH2) | – | 101 | – |
| CC(C)C[C@H](NC(=O)CNC(=O)[C@H](Cc1ccccc1)NC(=O)c1ccc(CNCc2ccccn2)cc1)C(=O)N[C@@H](CCCNC(=N)N)C(=O)N[C@@H](Cc1c[nH]c2ccccc12)C(N)=O | 2.7 | 89.3 | 4.5 |
| CC(C)C[C@H](NC(=O)CNC(=O)[C@H](Cc1ccccc1)NC(=O)c1cccnc1)C(=O)N[C@@H](CCCNC(=N)N)C(=O)N[C@@H](Cc1c[nH]c2ccccc12)C(N)=O | 3 | 93.5 | 4.1 |
| CC(C)C[C@H](NC(=O)CNC(=O)[C@H](Cc1ccccc1)NC(=O)c1ccccn1)C(=O)N[C@@H](CCCN=C(N)N)C(=O)N[C@@H](Cc1c[nH]c2ccccc12)C(N)=O | 0.8 | – | – |
